In brackets after ≈: the same amount, converted by molar mass. One block for each compound: values may come before it.
Legend:
[1] = Solubility in rat urine at pH 7 after 5 hrs; format: physicochemical
Procedure, shortened: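 Samples in rat urine at pH 7.0 were incubated at 37°C for 5 hours. They were analysed by HPLC on a C18 column with photodiode array and single mass detection.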

Rattus norvegicus [2] = test: Toxicity in Wistar Hannover rat kidney assessed as increase in plasma creatinine level at 500 to 2000 umol/kg, po qd administered for 7 days measured on day 7; format: organism-based; conditions: in vivo, 168 h
Procedure, shortened: (§1)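 Wistar Hannover rats, about 8 weeks old, were acclimatized about 2 weeks and randomized by body weight. Dosing was by oral gavage (10 ml/kg) once daily for 7 days, with vehicle controls. At the end of dosing, plasma (lithium heparin) was taken from the orbital plexus under isoflurane/oxygen anaesthesia, and urea and creatinine were measured.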

Rattus norvegicus [3] = test: Toxicity in Wistar Hannover rat kidney assessed as crystals in urine at 500 to 2000 umol/kg, po qd administered for 7 days measured on day 7; format: organism-based; conditions: in vivo, 168 h
[4] = Cmax in Sprague-Dawley rat at 2000 umol/kg, po qd administered for 7 days measured on day 7; format: ADME, organism-based; design: dose 2000 umol/kg, route oral; conditions: in vivo
Procedure, shortened: (§2)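 Toxicity study 2: 2 female satellite rats per dose group. Dosing was once daily by oral gavage (10 ml/kg) for 7 days. Tail-vein EDTA blood was taken at 2, 4, 6, 7 and 24 h on day 1 and on day 7, then chilled and centrifuged to plasma. Parent and M1 were quantified by LC-MS/MS, with M1 measured in negative electrospray mode.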

Rattus norvegicus [5] = test: Drug level in Wistar Hannover rat treated with [14C]-AZ'7847 at 500 umol/kg, po qd administered for 7 days measured on day 7 by radio monitoring method; format: ADME, organism-based; conditions: in vivo, 168 h
[6] = AUC (0 to 24 hrs) in Sprague-Dawley rat at 500 umol/kg, po qd administered for 7 days measured on day 7; format: ADME, organism-based; design: dose 500 umol/kg, time < 24 hr, route oral; conditions: plasma; procedure, shortened: as §2
[7] = Cmax in Wistar Hannover rat at 2000 umol/kg, po qd measured on day 1; conditions: in vivo
[8] = AUC (0 to 24 hrs) in Wistar Hannover rat at 500 umol/kg, po qd measured on day 1; conditions: plasma
Rattus norvegicus [9] = test: Toxicity in Wistar Hannover rat kidney assessed as histopathogical changes at 500 to 2000 umol/kg, po qd administered for 7 days measured on day 8 by hematoxylin/eosin staining-based light microscopic analysis; format: organism-based; conditions: in vivo, 168 h
Procedure, shortened: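 Wistar Hannover rats, about 8 weeks old, were gavaged once daily (10 ml/kg) for 7 days. One day after the last dose they were killed by carotid exsanguination under isoflurane/oxygen. Kidneys were fixed in buffered formalin, embedded in paraffin, sectioned, stained with hematoxylin and eosin, and examined by light microscopy.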

[10] = AUC (0 to 24 hrs) in Sprague-Dawley rat at 2000 umol/kg, po qd administered for 7 days measured on day 7; format: ADME, organism-based; design: time < 24 hr, dose 2000 umol/kg, route oral; conditions: plasma; procedure, shortened: as §2
Rattus norvegicus [11] = test: Toxicity in Wistar Hannover rat kidney assessed as increase in plasma urea level at 500 to 2000 umol/kg, po qd administered for 7 days measured on day 7; format: organism-based; conditions: in vivo, 168 h; procedure, shortened: as §1
[12] = Cmax in Wistar Hannover rat at 500 umol/kg, po qd measured on day 1; conditions: in vivo
[13] = Cmax in Sprague-Dawley rat at 500 umol/kg, po qd administered for 7 days measured on day 7; format: ADME, organism-based; design: dose 500 umol/kg, route oral; conditions: in vivo; procedure, shortened: as §2
[14] = AUC (0 to 24 hrs) in Wistar Hannover rat at 2000 umol/kg, po qd measured on day 1; conditions: plasma
Rattus norvegicus [15] = test: Drug metabolism in Wistar Hannover rat assessed as formation of benzene-1,2-disulfonamide metabolite M1 in plasma at 500 umol/kg, po qd administered for 7 days measured on day 7 by radio monitoring method; format: ADME, organism-based; conditions: in vivo, 168 h
[16] = Cmax in Sprague-Dawley rat at 435 umol/kg, po qd administered for 14 days measured on day 14; format: ADME, organism-based; design: dose 435 umol/kg, route oral; conditions: in vivo
Procedure, shortened: (§3)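 Toxicity study 3: 5 female animals per dose group for TK. The compound was given as a solution in 15% (w/v) hydroxypropyl-β-cyclodextrin in 0.2 M meglumine, by oral gavage (10 ml/kg) once daily for 14 days. Blood was microsampled at 2, 4, 6, 7 and 24 h on day 1 and on the last dosing day. Parent only was measured, not M1.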

[17] = AUC (0 to 24 hrs) in Sprague-Dawley rat at 10 umol/kg, po qd measured on day 1; format: ADME, organism-based; design: dose 10 umol/kg, time < 24 hr, route oral; conditions: plasma
Procedure, shortened: (§4)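 Single-dose PK in male Sprague-Dawley rats (n = 3). Plasma was profiled over time for parent and for the amide-hydrolysis metabolite M1, and AUC0–24 and Cmax were derived. The dosing protocol follows earlier work.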

Rattus norvegicus [18] = test: Toxicity in Wistar Hannover rat kidney assessed as crystals in urine at 435 to 900 umol/kg, po qd administered for 14 days measured on day 14; format: organism-based; conditions: in vivo, 336 h
[19] = Cmax in Sprague-Dawley rat at 10 umol/kg, po qd measured on day 1; format: ADME, organism-based; design: dose 10 umol/kg, route oral; conditions: in vivo; procedure, shortened: as §4
[20] = AUC (0 to 24 hrs) in Sprague-Dawley rat at 900 umol/kg, po qd measured on day 1; format: ADME, organism-based; design: time < 24 hr, dose 900 umol/kg, route oral; conditions: plasma; procedure, shortened: as §3
[21] = Drug metabolism in cryopreserved human hepatocytes assessed as amide hydrolysis at 1 to 10 uM by LC-MS analysis; format: ADME, cell-based, Hepatocyte
Procedure, shortened: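 Hepatocytes at 1 × 10^6 cells/ml in William's medium incubated at 37°C with gentle shaking under 5% CO2. Substrate was at […]. Metabolites were analysed by LC-MS.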

[22] = Cmax in Sprague-Dawley rat at 435 umol/kg, po qd measured on day 1; format: ADME, organism-based; design: dose 435 umol/kg, route oral; conditions: in vivo; procedure, shortened: as §3
[23] = AUC (0 to 24 hrs) in Sprague-Dawley rat at 900 umol/kg, po qd administered for 14 days measured on day 14; format: ADME, organism-based; design: dose 900 umol/kg, time < 24 hr, route oral; conditions: plasma; procedure, shortened: as §3
[24] = Cmax in Sprague-Dawley rat at 900 umol/kg, po qd measured on day 1; format: ADME, organism-based; design: dose 900 umol/kg, route oral; conditions: in vivo; procedure, shortened: as §3
[25] = Cmax in Sprague-Dawley rat at 900 umol/kg, po qd administered for 14 days measured on day 14; format: ADME, organism-based; design: dose 900 umol/kg, route oral; conditions: in vivo; procedure, shortened: as §3
Rattus norvegicus [26] = test: Toxicity in Wistar Hannover rat kidney assessed as increase in plasma creatinine level at 435 to 900 umol/kg, po qd administered for 14 days measured on day 14; format: organism-based; conditions: in vivo, 336 h, in the assay text read “900 umol/kg” for “435 to 900 umol/kg”
Procedure, shortened: (§5)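 Female Wistar Hannover rats (10 per group), about 8 weeks old, were dosed by oral gavage (10 ml/kg) once daily for 14 days. The compound was given as a solution in 15% (w/v) hydroxypropyl-β-cyclodextrin in 0.2 M meglumine. At the end of dosing, plasma (lithium heparin) was taken from the orbital plexus under isoflurane/oxygen anaesthesia for plasma chemistry.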

Rattus norvegicus [27] = test: Toxicity in Wistar Hannover rat kidney assessed as increase in plasma urea level at 435 to 900 umol/kg, po qd administered for 14 days measured on day 14; format: organism-based; conditions: in vivo, 336 h; procedure, shortened: as §5
Rattus norvegicus [28] = test: Toxicity in Wistar Hannover rat kidney assessed as change in plasma chemistry parameter at 435 umol/kg, po qd administered for 14 days measured on day 14; format: organism-based; conditions: in vivo, 336 h; procedure, shortened: as §5
[29] = AUC (0 to 24 hrs) in Sprague-Dawley rat at 435 umol/kg, po qd administered for 14 days measured on day 14; format: ADME, organism-based; design: dose 435 umol/kg, time < 24 hr, route oral; conditions: plasma; procedure, shortened: as §3
[30] = AUC (0 to 24 hrs) in Sprague-Dawley rat at 435 umol/kg, po qd measured on day 1; format: ADME, organism-based; design: dose 435 umol/kg, time < 24 hr, route oral; conditions: plasma; procedure, shortened: as §3

solubility at 5 h [1]: 83 µM (≈ 19.6 µg/mL)
Cmax [4]: 80 µM
Drug metabolism (Rattus norvegicus [5]): metabolite_detected
AUC at 24 h [6]: 1300 µM·h
Cmax [7]: 66 µM
AUC(0-t) at 24 h [8]: 1080 µM·h
AUC at 24 h [10]: 1250 µM·h
Cmax [12]: 57 µM
Cmax [13]: 70 µM
AUC(0-t) at 24 h [14]: 1150 µM·h
Compound: NS(=O)(=O)c1ccccc1S(N)(=O)=O
Activity (Rattus norvegicus [2]): Non-toxic
Activity (Rattus norvegicus [3]): Toxic
Activity (Rattus norvegicus [9]): Non-toxic
Activity (Rattus norvegicus [11]): Non-toxic

Drug metabolism (Rattus norvegicus [15]): metabolite_detected
Compound: NS(=O)(=O)c1ccccc1S(=O)(=O)N[14C](=O)c1ccc(C#Cc2ccccc2)cc1

Cmax [16]: 415 µM
AUC(0-t) at 24 h [17]: 58 µM·h
Cmax [19]: 11 µM
AUC(0-t) at 24 h [20]: 5030 µM·h
Drug metabolism [21]: metabolite_not_detected
Cmax [22]: 375 µM
AUC at 24 h [23]: 5000 µM·h
Cmax [24]: 540 µM
Cmax [25]: 480 µM
AUC at 24 h [29]: 2520 µM·h
AUC(0-t) at 24 h [30]: 2220 µM·h
Compound: Cc1cc(C(=O)NS(=O)(=O)c2ccccc2S(N)(=O)=O)ccc1C#CC1CCC1
Activity (Rattus norvegicus [18]): Toxic
Activity (Rattus norvegicus [26]): Toxic
Activity (Rattus norvegicus [27]): Toxic
Activity (Rattus norvegicus [28]): Non-toxic
